Measurements reported in ChEMBL document CHEMBL1123616, “Thromboxane synthase inhibitors. Synthesis and pharmacological activity of (R)-, (S)-, and (+/-)-2,2-dimethyl-6-[2-(1H-imidazol-1-yl)-1-[[(4-methoxyphenyl)- methoxy]methyl]ethoxy]hexanoic acids” (J Med Chem, 1987).
pIC50: −log10 of the molar value.

How the values were obtained:
Format in all cases: functional
[1] = tested on: Cavia porcellus; assay: Inhibition of Collagen-induced Thromboxane (TXB2) in guinea pig whole blood ex vivo by oral 30 mg/kg administration of test compound.
In short: (§1)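 Male Dunkin-Hartley guinea pigs (300-350 g), fasted overnight, dosed orally by gavage in 50% PEG 400/50% carboxymethylcellulose vehicle. Pentobarbitone anaesthesia 10 min before bleed at 1 h post-dose. Aortic blood was taken into citrate and stirred at 37 °C. Collagen (10 μg/mL) was added and incubated 5 min, then stopped with indomethacin. Plasma TxB2 was measured by RIA and normalized to 5.0×10^8 platelets/mL. Groups of ≥4 animals.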

[2] = target: T1, Thromboxane-A synthase (Homo sapiens, UniProt P24557); assay: Inhibition of Thromboxane B2 formation in collagen-stimulated human platelets in platelet rich plasma.
T1 sequence (P24557 whole entry): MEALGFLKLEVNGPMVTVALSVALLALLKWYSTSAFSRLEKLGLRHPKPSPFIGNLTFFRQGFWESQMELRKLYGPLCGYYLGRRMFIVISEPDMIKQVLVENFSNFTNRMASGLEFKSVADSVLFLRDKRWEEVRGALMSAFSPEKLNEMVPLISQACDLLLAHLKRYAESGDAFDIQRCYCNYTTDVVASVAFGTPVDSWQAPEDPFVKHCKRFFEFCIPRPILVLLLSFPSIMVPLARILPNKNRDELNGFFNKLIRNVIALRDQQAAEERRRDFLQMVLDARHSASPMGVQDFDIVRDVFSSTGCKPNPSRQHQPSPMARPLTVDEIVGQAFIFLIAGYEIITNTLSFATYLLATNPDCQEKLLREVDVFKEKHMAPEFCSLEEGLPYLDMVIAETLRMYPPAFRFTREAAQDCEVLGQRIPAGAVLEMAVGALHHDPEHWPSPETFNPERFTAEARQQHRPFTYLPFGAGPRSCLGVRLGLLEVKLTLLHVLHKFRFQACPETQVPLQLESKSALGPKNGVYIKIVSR

[3] = tested on: Cavia porcellus; assay: Inhibition of Collagen-induced serum Thromboxane (TXB2) in guinea pig whole blood ex vivo after 30 mg/kg oral administration of compound.; in short: as §1
[4] = tested on: Cavia porcellus; assay: Inhibition of Collagen-induced serum Thromboxane (TXB2) generation in guinea pig whole blood ex vivo after 10 mg/kg oral administration of compound.; in short: as §1
[5] = tested on: Cavia porcellus; assay: Inhibition of Collagen-induced Thromboxane (TXB2) generation in guinea pig whole blood ex vivo by oral 10 mg/kg administration of test compound.; in short: as §1
[6] = tested on: Cavia porcellus; assay: Dose-related effect was determined 1 hr after oral administration in guinea pig and expressed as ED50 value; in short: as §1
[7] = tested on: Cavia porcellus; assay: Inhibition of Collagen-induced Thromboxane (TXB2) in guinea pig whole blood ex vivo after 1 hr of 30 mg/kg oral administration of compound.; in short: as §1
[8] = tested on: Cavia porcellus; assay: Inhibition of Collagen-induced serum Thromboxane (TXB2) in guinea pig whole blood ex vivo after 10 mg/kg oral administration of compound.; in short: as §1
[9] = tested on: Cavia porcellus; assay: Inhibition of Collagen-induced Thromboxane (TXB2) in guinea pig whole blood ex vivo after 1 hr of 10 mg/kg oral administration of compound.; in short: as §1
[10] = tested on: Cavia porcellus; assay: Inhibition of Collagen-induced Thromboxane (TXB2) in guinea pig whole blood ex vivo after 1 hr of 30 mg/kg oral administration of compound; in short: as §1

SMILES | Thromboxane B2 (TxB2) [1] | pIC50 [2] | inhibition in vivo at 30 mg/kg [3] | further results
COc1ccc(COCC(Cn2ccnc2)OCCCCC(=O)O)cc1 (stereo unspecified) | 1047 pg 0.1ml-1 500x10^3 | 6.14 | 43% | –
CCOC(=O)CCC/C=C/CC(COCc1ccc(OC)cc1)Cn1ccnc1 (stereo unspecified) | 1265 pg 0.1ml-1 500x10^3 | 6.41 | 23% | –
COc1ccc(COC[C@H](Cn2ccnc2)OCCCCC(C)(C)C(=O)O)cc1 | – | 7.44 | – | inhibition in vivo at 10 mg/kg [4]: 95%; Thromboxane B2 (TxB2) [5]: 61.9 pg 0.1ml-1 500x10^3; ED50 [6]: 1.4 mg/kg
CCOC(=O)CCCCOC(COCc1ccc(OC)cc1)Cn1ccnc1 (stereo unspecified) | 2018 pg 0.1ml-1 500x10^3 | 6.12 | -11% | –
COc1ccc(COCC(Cn2ccnc2)OCCCCCCC(=O)O)cc1 (stereo unspecified) | 923 pg 0.1ml-1 500x10^3 | 5.72 | 25% | –
O=C(O)c1ccc(OCCn2ccnc2)cc1 [DAZOXIBEN] | 674 pg 0.1ml-1 500x10^3 | – | 54% | ED50 [7]: 9.3 mg/kg
COc1ccc2c(c1)c(CC(=O)O)c(C)n2C(=O)c1ccc(Cl)cc1 [INDOMETHACIN] | – | – | – | inhibition in vivo at 10 mg/kg [8]: 99%; ED50 at 10 mg/kg [9]: < 10 mg/kg; Thromboxane B2 (TxB2) [5]: 27 pg 0.1ml-1 500x10^3
COc1ccc(COCC(Cn2ccnc2)OCCC/C=C/C(=O)O)cc1 (stereo unspecified) | 1302 pg 0.1ml-1 500x10^3 | 5.08 | 4% | –
COc1ccc(COCC(Cn2ccnc2)OCCCCCC(=O)O)cc1 (stereo unspecified) | 130 pg 0.1ml-1 500x10^3 | 6.25 | 82% | ED50 [7]: 10.5 mg/kg
COc1ccc(COCC(Cn2ccnc2)OCCCCCCC(C)(C)C(=O)O)cc1 (stereo unspecified) | – | < 4.70 | – | –
COc1ccc(COC[C@@H](Cn2ccnc2)OCCCCC(C)(C)C(=O)O)cc1 | 572 pg 0.1ml-1 500x10^3 | 6.38 | 71% | ED50 [7]: 12 mg/kg
CCOC(=O)CCCCCCC(COCc1ccc(OC)cc1)Cn1ccnc1 (stereo unspecified) | 683 pg 0.1ml-1 500x10^3 | 6.00 | 53% | –
CCOC(=O)CCCCCCOC(COCc1ccc(OC)cc1)Cn1ccnc1 (stereo unspecified) | 2720 pg 0.1ml-1 500x10^3 | 5.40 | 33% | –
CCOC(=O)C(C)(C)CCCCOC(COCc1ccc(OC)cc1)Cn1ccnc1 (stereo unspecified) | 55 pg 0.1ml-1 500x10^3 | 4.75 | 97% | ED50 [7]: 6.7 mg/kg
COc1ccc(COCC(CCCCCCC(=O)O)Cn2ccnc2)cc1 (stereo unspecified) | 1620 pg 0.1ml-1 500x10^3 | 5.84 | -18% | –
COc1ccc(COCC(Cn2ccnc2)OCCCCC(C)(C)C(=O)O)cc1 (racemic) | 153 pg 0.1ml-1 500x10^3 | 6.92 | 87% | ED50 [7]: 3.4 mg/kg
CCOC(=O)CCCCCOC(COCc1ccc(OC)cc1)Cn1ccnc1 (stereo unspecified) | 750 pg 0.1ml-1 500x10^3 | 6.92 | 63% | ED50 [10]: 13.5 mg/kg
CCOC(=O)/C=C/CCCOC(COCc1ccc(OC)cc1)Cn1ccnc1 (stereo unspecified) | – | 5.00 | – | –
